MEX-5 binding = C. elegans MEX-5 TCR-2 RNA binding activity; AID 1832; 300,000 compounds, 0.38% hits; MEX-5/FITC-TCR2 RNA binding, fluorescence polarization; hits give low values; activity score (negative = inhibition of binding), % at 10 µM;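 active = inhibition past about -25% in most replicates, and total fluorescence under double the plate's negative control median, limit read from the data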;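 note: 0% = DMSO and -100% = 5 µM competing unlabeled TCR2 RNA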
Bcl-xL primary = Bcl-xL (human) inhibition. GST-Bcl-xL / FITC-Bim BH3 peptide fluorescence polarization. inhibition, % at 10.9 µM. 320,000 compounds, 0.7% hits;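 active = inhibition above the mean of all tested compounds plus 3 SD, cutoff set per campaign, cut at about 30% in these data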;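 note: 0% = DMSO wells and 100% = unlabeled Bim-BH3 peptide competitor; inhibitors lower millipolarization by displacing the labeled peptide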
GLD-1 TGE inh = GLD-1-TGE RNA interaction inhibition (C. elegans) | Q17339 | purified GLD-1 + fluorescein TGE RNA, fluorescence polarization | inhibition, % at 5.96 µM | 320,000 compounds, 0.44% hits | AID 2280;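 active = percent inhibition above a per-plate cutoff, the plate mean of test compounds plus 3 SD, cut at about 30% in these data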;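 note: 0% = DMSO wells with GLD-1 and probe and 100% = wells lacking GLD-1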
Target sequence (Q17339 whole entry, looked up): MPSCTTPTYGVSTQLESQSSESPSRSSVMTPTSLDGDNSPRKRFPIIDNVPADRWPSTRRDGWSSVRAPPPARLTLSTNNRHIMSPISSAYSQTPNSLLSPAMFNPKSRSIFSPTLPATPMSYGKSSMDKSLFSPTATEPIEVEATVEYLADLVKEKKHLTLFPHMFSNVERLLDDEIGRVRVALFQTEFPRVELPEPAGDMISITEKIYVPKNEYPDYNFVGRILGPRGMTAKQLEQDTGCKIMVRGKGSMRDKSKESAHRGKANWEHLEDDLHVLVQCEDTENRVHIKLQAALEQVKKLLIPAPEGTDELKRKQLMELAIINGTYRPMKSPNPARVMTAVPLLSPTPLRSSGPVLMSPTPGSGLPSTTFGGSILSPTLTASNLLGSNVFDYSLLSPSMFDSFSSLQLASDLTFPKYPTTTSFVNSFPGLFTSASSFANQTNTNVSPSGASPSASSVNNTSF
EBV gp42 block = inhibitors of Epstein-Barr virus glycoprotein 42; Q1HVG2; Fluorescence polarization binding assay, mP read-out; inhibition, % (tested at 21.74 µM); 220,000 compounds, 0.42% hits; in the data active = inhibition above about 50%
VIM-2 inhibitor = blocks Pseudomonas aeruginosa VIM-2 metallo-beta-lactamase; purified VIM-2, nitrocefin hydrolysis, epi-absorbance fluorescence; AID 1527; 290,000 compounds, 0.89% hits; inhibition, % at 5.6 µM;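 active = inhibition above the mean of all tested compounds plus 3 SD, cutoff set per screening run, cut at about 7.5% in these data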;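 note: red hydrolysis product quenches plate fluorescence so inhibitors raise well fluorescence; 0% = enzyme with DMSO and 100% = DMSO without enzyme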
IMP-1 inh-1 = blocks Pseudomonas aeruginosa IMP-1 metallo-beta-lactamase; purified IMP-1, nitrocefin hydrolysis, epi-absorbance fluorescence; inhibition, % at 5.6 µM; 290,000 compounds, 0.45% hits;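 active = inhibition above the mean plus 3 SD of all compounds in the same screening run, cut at about 4.5% in these data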;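 note: 0% = IMP-1 with DMSO and 100% = DMSO wells lacking enzyme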
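assay system = purified recombinant IMP-1 metallo-beta-lactamase enzyme | schedule = 15 min preincubation plus 25 min reaction at 25 °C | signal = Epi-absorbance fluorescence, 480 nm excitation, 530 nm emission | read-out basis = percent inhibition from optical density relative to buffer-blank wells | controls = IMP-1 with DMSO as 0%, enzyme-free DMSO as 100%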
IMP-1 inh-2 = blocks IMP-1 metallo-beta-lactamase in VIM-2 selectivity screen; shares compounds with VIM-2 inhibitor; purified IMP-1, nitrocefin hydrolysis, epi-absorbance fluorescence; inhibition, % at 5.6 µM; 1,300 tested, under 10 active; AID 1856; call rule not given here;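 note: 0% = enzyme with vehicle and 100% = vehicle without enzyme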
VIM-2 FRET ctr = counter-screen for VIM-2 inhibitors: epi-absorbance artifacts via FRET; 1,300 compounds, 23% hits; purified VIM-2, CCF2 FRET substrate hydrolysis; shares compounds with VIM-2 inhibitor; AID 1857; inhibition, % at 5.6 µM;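 active = inhibition above the mean of all tested compounds plus 3 SD, cut at about 19% in these data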;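 note: 0% = VIM-2 plus DMSO and 100% = no enzyme wells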
TEM-1 counter = blocks E. coli TEM-1 beta-lactamase in VIM-2 selectivity screen. inhibition, % at 5.6 µM. shares compounds with VIM-2 inhibitor. Purified TEM-1, nitrocefin hydrolysis, epi-absorbance fluorescence. 1,300 compounds, 3% hits;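 active = inhibition above that campaign's mean inhibition plus 3 SD, cut at about 0.46% in these data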;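 note: 0% = TEM-1 with DMSO and 100% = TEM-1 with 100 µM potassium clavulanate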
VIM-2 confirm 2 = confirmation of P. aeruginosa VIM-2 metallo-beta-lactamase inhibitors; shares compounds with VIM-2 inhibitor; purified VIM-2, nitrocefin hydrolysis, epi-absorbance; inhibition, % at 5.6 µM; 1,300 compounds, 96% hits;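 active = inhibition of the VIM-2 beta-lactamase enzyme above about 11% from the earlier first-round screen, limit read from the data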;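 note: 0% = VIM-2 with DMSO and 100% = buffer wells without enzyme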
The depositor's hits bear a star. An excerpt weighted towards active compounds, which were near 2.2% of everything screened.

Cc1c(OC(C)C(=O)NCCCN2CCOCC2)ccc2c1oc(=O)c1ccccc12 (stereo not drawn) was read as MEX-5 binding 0, Bcl-xL primary 1, GLD-1 TGE inh -2, VIM-2 inhibitor 19*, IMP-1 inh-1 -1, IMP-1 inh-2 -3, VIM-2 FRET ctr 2, TEM-1 counter -11 and VIM-2 confirm 2 29*.
CCc1cc2c(CN3CCN(C)CC3)cc(=O)oc2cc1O was read as MEX-5 binding -3, Bcl-xL primary 6, GLD-1 TGE inh 3, EBV gp42 block -9, VIM-2 inhibitor 16*, IMP-1 inh-1 1, IMP-1 inh-2 -1, VIM-2 FRET ctr -16, TEM-1 counter 1.1* and VIM-2 confirm 2 31*.
`O=C(CCCN1C(=O)c2cccc3cccc(c23)C1=O)NC1CCS(=O)(=O)C1` (stereo not drawn) gave MEX-5 binding 0, Bcl-xL primary 7, GLD-1 TGE inh -7, EBV gp42 block -10, VIM-2 inhibitor 15*, IMP-1 inh-1 -3, IMP-1 inh-2 -2, VIM-2 FRET ctr -2, TEM-1 counter 0 and VIM-2 confirm 2 22*.
Screening Cc1ccccc1C(=O)c1cccn1CC(=O)O returned MEX-5 binding -2, Bcl-xL primary 4, GLD-1 TGE inh 8, EBV gp42 block 4, VIM-2 inhibitor 38*, IMP-1 inh-1 -3, IMP-1 inh-2 -2, VIM-2 FRET ctr 57*, TEM-1 counter 1.3* and VIM-2 confirm 2 43*.
`Cc1cc(NCCCn2ccnc2)n2nc(-c3ccc(Cl)cc3)cc2n1` gave MEX-5 binding 2, Bcl-xL primary 2, GLD-1 TGE inh -7, EBV gp42 block 3, VIM-2 inhibitor 38*, IMP-1 inh-1 -2, IMP-1 inh-2 -3, VIM-2 FRET ctr -23, TEM-1 counter -5 and VIM-2 confirm 2 47*.
For Cc1nc2ccc(NC(=O)N3CCSCC3)cc2nc1C the results were MEX-5 binding 0, Bcl-xL primary 6, GLD-1 TGE inh 2, EBV gp42 block -1, VIM-2 inhibitor 16*, IMP-1 inh-1 -4, IMP-1 inh-2 -3, VIM-2 FRET ctr 3, TEM-1 counter -6 and VIM-2 confirm 2 4.
`Cn1c(NCCc2ccccc2)cc(=O)n(C)c1=O` gave MEX-5 binding 0, Bcl-xL primary 3, GLD-1 TGE inh 6, EBV gp42 block 2, VIM-2 inhibitor 0 and IMP-1 inh-1 2.
Screening CCN(CC)S(=O)(=O)c1ccc(C(=O)Nc2cc(S(=O)(=O)N3CCOCC3)ccc2O)cc1 returned GLD-1 TGE inh 3.
For Cc1c(OCc2nn[nH]n2)ccc2c3c(c(=O)oc12)CCC(C)C3 (stereo not drawn) the results were MEX-5 binding -1, Bcl-xL primary 6, GLD-1 TGE inh -1, EBV gp42 block -12, VIM-2 inhibitor 1 and IMP-1 inh-1 -3.
Screening CCCCn1c2ccc(C)cc2c2nnc(SCCN3CCCCC3)nc21 returned MEX-5 binding 0, VIM-2 inhibitor 22*, IMP-1 inh-1 -3, IMP-1 inh-2 -3, VIM-2 FRET ctr 8, TEM-1 counter -8 and VIM-2 confirm 2 33*.
For NNC(=O)c1oc2nc(-c3ccco3)cc(-c3ccco3)c2c1N the results were MEX-5 binding 1, Bcl-xL primary -40, GLD-1 TGE inh -7, EBV gp42 block -7, VIM-2 inhibitor -2 and IMP-1 inh-1 -3.
Screening COC(=O)Cn1ccc2cc(S(=O)(=O)N3CCCCC3)ccc21 returned MEX-5 binding 1, Bcl-xL primary 2, GLD-1 TGE inh 1, VIM-2 inhibitor -3 and IMP-1 inh-1 -4.

Screening results deposited in PubChem BioAssay by several laboratories.
